Measured values reported in ChEMBL document CHEMBL1687848, “In vitro effect of qnrA1, qnrB1, and qnrS1 genes on fluoroquinolone activity against isogenic Escherichia coli isolates with mutations in gyrA and parC” (2011).
Converted amounts (≈) assume the structure as drawn.

Assays:
Assay type in all cases: functional
Escherichia coli [1] = assay: Antibacterial activity against Escherichia coli ATCC 25922 expressing qnrB gene and pBK-QnrB1 assessed as resistant colonies recovered one step below mutant prevention concentration
Summary of the method: (§1)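 Resistant colonies recovered from Mueller-Hinton plates one concentration step below the MPC for each fluoroquinolone were retested for MIC. Mutants taken from plated concentrations closest to the MPC had the QRDRs of gyrA and parC analysed.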

Escherichia coli [2] = assay: Antibacterial activity against qnrS gene expressing Escherichia coli ATCC 25922 harboring GyrA S83L mutant and pBK-QnrS1 assessed as mutant prevention concentration
Escherichia coli [3] = assay: Antibacterial activity against Escherichia coli ATCC 25922 assessed as earliest time required to resistant colonies visible one step below mutant prevention concentration
Escherichia coli [4] = assay: Antibacterial activity against Escherichia coli ATCC 25922 expressing qnrA gene and pBK-QnrA1 by broth microdilution method
Escherichia coli [5] = assay: Antibacterial activity against qnrB gene expressing Escherichia coli ATCC 25922 harboring GyrA S83L mutant and pBK-QnrB1 assessed as resistant colonies recovered one step below mutant prevention concentration; summary of the method: as §1
Escherichia coli [6] = assay: Antibacterial activity against Escherichia coli ATCC 25922 expressing qnrS gene and pBK-QnrS1 by broth microdilution method
Escherichia coli [7] = assay: Ratio of mutant prevention concentration to MIC for Escherichia coli ATCC 25922 expressing qnrS gene and pBK-QnrS1
Summary of the method: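 MIC: broth microdilution per CLSI, in duplicate. The ratio is MPC over MIC. Strains are E. coli ATCC 25922 or its GyrA Ser83Leu gene-replacement mutant, with qnr genes on pBK-CMV introduced by electroporation.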

Escherichia coli [8] = assay: Antibacterial activity against qnrB gene expressing Escherichia coli ATCC 25922 harboring GyrA S83L mutant and pBK-QnrB1 by broth microdilution method
Escherichia coli [9] = assay: Antibacterial activity against Escherichia coli ATCC 25922 expressing qnrB gene and pBK-QnrB1 assessed as earliest time required to resistant colonies visible one step below mutant prevention concentration
Escherichia coli [10] = assay: Antibacterial activity against Escherichia coli ATCC 25922 harboring GyrA S83L mutant assessed as mutant prevention concentration
Escherichia coli [11] = assay: Antibacterial activity against qnrA gene expressing Escherichia coli ATCC 25922 harboring GyrA S83L mutant and pBK-QnrA1 assessed as resistant colonies recovered one step below mutant prevention concentration; summary of the method: as §1
Escherichia coli [12] = assay: Antibacterial activity against Escherichia coli ATCC 25922 harboring GyrA S83L mutant assessed as earliest time required to resistant colonies visible one step below mutant prevention concentration

CCn1cc(C(=O)O)c(=O)c2cc(F)c(N3CCNCC3)cc21 [NORFLOXACIN]
MIC (Escherichia coli [1]): 0.5 µg/mL (≈ 1.57 µM) | Activity (Escherichia coli [2]): 32 µg/mL | Time (Escherichia coli [3]): 48 h | MBC (Escherichia coli [4]): 1 µg/mL (≈ 3.13 µM) | MIC (Escherichia coli [4]): 0.5 µg/mL (≈ 1.57 µM) | MIC (Escherichia coli [5]): 2 µg/mL (≈ 6.26 µM) | MBC (Escherichia coli [6]): 1 µg/mL (≈ 3.13 µM) | MIC (Escherichia coli [6]): 0.5 µg/mL (≈ 1.57 µM) | Ratio (Escherichia coli [7]): 16 | MBC (Escherichia coli [8]): 1 µg/mL (≈ 3.13 µM) | MIC (Escherichia coli [8]): 1 µg/mL (≈ 3.13 µM) | Time (Escherichia coli [9]): 48 h | Activity (Escherichia coli [10]): 8 µg/mL | MIC (Escherichia coli [11]): 8 µg/mL (≈ 25.1 µM) | Time (Escherichia coli [12]): 24 h
